Results as given in ChEMBL document CHEMBL3272179, “Synthetic metabolites of neurohypophyseal hormones. (Des-9-glycinamide)oxytocin and (des-9-glycinamide, des-8-leucine)oxytocin” (1976).
Active and inactive are the calls of the source. The calls are words filed in the database; no cut-off is given here. Positions of bridges follow the written chain, without caps; N, C: chain ends. Residues, ends and D or L forms follow the SMILES beside them.

How the values were obtained:
Gallus gallus [1] = assay: Vasodepressor activity in conscious chicken; format: functional
Outline: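 Conscious chickens, minimum three, procedure of Coon. Tested for agonist activity at up to 1 mg analog per injection. Four-point design or matches against USP Posterior Pituitary Reference Standard.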

Rattus norvegicus [2] = assay: Antidiuretic activity in inactin- and ethanol-anesthetized, hydrated Sprague-Dawley rat assessed as maximal depression of rate of urine flow; format: functional
Outline: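 Six male Sprague-Dawley rats, anesthetized with Inactin and ethanol and hydrated. Method of Jeffers et al. as modified by Sawyer. The effective response was the maximal depression of urine flow rate. Four-point design or matches against USP Posterior Pituitary Reference Standard.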

Rattus norvegicus [3] = assay: Pressor activity in atropinized and urethane-anesthetized rat at 1 mg; format: functional, organism-based
Outline: (§1)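 Minimum of five atropinized, urethane-anesthetized male rats, following U.S. Pharmacopeia procedures. Tested for agonist and antagonist activity at single doses up to 1 mg. USP Posterior Pituitary Reference Standard used as reference.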

[4] = Oxytocic activity in uterine horns of rat […]; format: functional
Outline: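 Six isolated uterine horns from three rats in natural estrus, with estrus confirmed by vaginal smear on the assay morning. Holton method as modified by Munsick, in Mg2+-free van Dyke-Hastings bathing solution. Four-point design or matches against USP Posterior Pituitary Reference Standard.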

Anura = assay: Hydroosmotic activity in toad urinary bladder assessed as water transport; format: functional
Outline: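 Water transport across toad urinary bladder measured by Bentley's method as modified by Eggena et al. At least five animals. Four-point design or matches against USP Posterior Pituitary Reference Standard.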

Gallus gallus [5] = assay: Inhibition of oxytocin-induced vasodepressor activity in conscious chicken; format: functional, organism-based
Outline: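 Analog and oxytocin injected simultaneously into conscious chickens (minimum three), procedure of Coon. Oxytocin held at 5×10^-11 mol while analog dose was raised stepwise to 5×10^-4 mol. Read-out was inhibition of the oxytocin vasodepressor response.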

Rattus norvegicus [6] = assay: Pressor activity in atropinized and urethane-anesthetized rat; format: functional; outline: as §1

SMILES	Activity (Gallus gallus [1]) [U/mg]	Activity (Rattus norvegicus [2]) [U/mg]	Activity (Rattus norvegicus [3])	Activity [4] [U/mg]	Activity (Anura) [×10⁻⁹ M]	inhibition (Gallus gallus [5])	Activity (Rattus norvegicus [6]) [U/mg]
CC[C@H](C)[C@@H]1NC(=O)[C@H](Cc2ccc(O)cc2)NC(=O)[C@@H](N)CSSC[C@@H](C(=O)N2CCC[C@H]2C(=O)O)NC(=O)[C@H](CC(N)=O)NC(=O)[C@H](CCC(N)=O)NC1=O (H-CYIQNCP-OH; disulfide 1-6)	0.1	0.06	inactive	2.7	–	–	–
CC[C@H](C)[C@@H]1NC(=O)[C@H](Cc2ccc(O)cc2)NC(=O)[C@@H](N)CSSC[C@@H](C(=O)N2CCC[C@H]2C(=O)N[C@@H](CC(C)C)C(=O)O)NC(=O)[C@H](CC(N)=O)NC(=O)[C@H](CCC(N)=O)NC1=O (H-CYIQNCPL-OH; disulfide 1-6)	–	0.08	inactive	2.4	4	Active	–
CC[C@H](C)[C@@H]1NC(=O)[C@H](Cc2ccc(O)cc2)NC(=O)[C@@H](N)CSSC[C@@H](C(=O)N2CCC[C@H]2C(=O)N[C@@H](CC(C)C)C(=O)NCC(N)=O)NC(=O)[C@H](CC(N)=O)NC(=O)[C@H](CCC(N)=O)NC1=O [OXYTOCIN]	507	2.1	–	546	2.3	–	3.1
